Where a SMILES comes first, the peptide text is derived from it. Bridges are numbered along the chain shown (N, C = ends).
How the values were obtained:
[1] = system: αSyn1–103; test: Phase separation assay with C-terminally truncated αSyn; assay type: biochemical, human; settings: 400 μM peptide, DIC images
[2] = target: T1, αSyn (Homo sapiens, UniProt P37840); test: ThT/ANS fluorescence assay of spontaneous αSyn aggregation; assay type: biochemical
How it was run: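 αSyn monomer diluted in 10× PBS with 20 μM ThT and 50 μM ANS (from 1 mM stock) and test compound at 0.1–10 mol equiv, prepared on ice. Plate held at 37 °C, cycling 3 min shaking/27 min quiescence. Bottom read: ThT ex 440 nm, ANS ex 380 nm, em 480 nm; three repeats per sample. […].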

[3] = Self-assembly and solubility of the peptide itself; assay type: physicochemical; settings: microscopy and turbidity measurements, absence of αSyn
How it was run: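 Test compound alone, without αSyn, added from DMSO stock to 10% PEG buffer at 1% DMSO final, over a range of concentrations. Incubated 30 min at 4 °C. Turbidity read at 600 nm in a 1 mm cell; supernatant fluorescence also measured.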

[4] = target: T1, αSyn; test: Phase separation assay of αSyn with peptides; assay type: biochemical
How it was run: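 αSyn monomer dissolved in 10 mM NaOH to neutral pH, filtered, stored at −80 °C as a 400 μM stock. Mixed with 10% PEG in buffer pH 7.5 (DIC series: 20 mM sodium phosphate) and test compound from DMSO stock, 1% DMSO final. αSyn 100 μM unless stated (20–200 μM range); peptide 10–1,000 μM. Incubated 30 min at 4 °C. DIC at room temperature; turbidity at 600 nm, 1 mm cell, Peltier-controlled.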

C[C@@H](O)[C@H](NC(=O)[C@H](CCCNC(=N)N)NC(=O)[C@H](Cc1c[nH]c2ccccc12)NC(=O)[C@H](Cc1c[nH]c2ccccc12)NC(=O)[C@H](CCCNC(=N)N)NC(=O)[C@@H]1CCCN1C(=O)[C@H](CCCCN)NC(=O)[C@@H]1CSCC(=O)N[C@@H](Cc2ccc(O)cc2)C(=O)N[C@@H](CCC(N)=O)C(=O)N[C@@H](CCCNC(=N)N)C(=O)N[C@@H](Cc2c[nH]c3ccccc23)C(=O)N1)C(=O)N[C@@H](CS)C(=O)N[C@@H](Cc1ccc(O)cc1)C(=O)N[C@@H](Cc1c[nH]c2ccccc12)C(=O)N[C@@H](CS)C(=O)NCC(=O)N[C@@H](CCCCN)C(=O)N[C@@H](CCCCN)C(=O)N[C@@H](CCCCN)C(N)=O [FL2] ({CH2CO}-YQRWCKPRWWRTCYWCGKKK-NH2; thioether N-5)
LLPS efficiency with αSyn1–103 (class label in DIC image) [1]: formed aggregates rather than liquid droplets | ANS fluorescence in the droplets ([2]; 400 μM FL2, 3 h incubation at 37 °C, fluorescence images): increase in ANS fluorescence intensity in the droplets | Effect on spontaneous αSyn fibril formation, condition ii ([2]; 10% PEG in PBS, 0.1 to 10 mol equiv peptide, ThT, 37 °C, three repeats): a reduction in both ThT fluorescence intensity and lag time | Maximum ThT and ANS intensity at high peptide concentrations ([2]; conditions ii and iii): decrease of magnitude of ThT signal and increase of ANS intensity | Effect on spontaneous αSyn fibril formation, condition i ([2]; no PEG, PBS buffer, 0.1 to 10 mol equiv peptide, ThT, 37 °C, three repeats): no acceleration of the fibril formation of αSyn but rather expanded the lag time | Self-assembly of the peptide itself [3]: tends to undergo self-assembly and/or LLPS at high concentrations | Temperature-dependent turbidity of the condensates ([4]; PBS buffer, 400 μM FL2 or 1 mM FD1): dissociated to a dispersed monomeric state as the temperature increased | Concentration dependence of droplet formation ([4]; peptide 10–1,000 μM, 100 μM αSyn, 30 min at 4 °C, turbidity at 600 nm and fluorescence of the dilute phase): concentration-dependent increase in droplet formation

Reference: PMC12257511 (Journal of the American Chemical Society, 2025)
